Measured values pooled from the literature.
Lines come from different studies, so protocols differ.
Target: Serine/threonine-protein kinase PAK 4 (PAK4, Homo sapiens, UniProt O96013)

CCN1CCN(Cc2ccc(C(=O)Nc3ccc(C)c(Oc4ccc5c(c4)CC(=O)N5)c3)cc2C(F)(F)F)CC1 has a remaining binding of 100% (binding, competition with immobilised ligand; 1 µM).
Cn1cc(Cl)c2c(Oc3c(F)cc(Nc4cc(Cl)nc(N)n4)cc3F)ccnc21 gave a remaining binding of 100% (cell-free assay, competition with immobilised ligand; 0.1 µM).
C[C@@H]1CN(c2ccc3ncc(-c4ccc5[nH]nc(C6CC6)c5c4)n3n2)C[C@H](C)O1 has a remaining binding of 83% (binding, competition with immobilised ligand; 0.5 µM).
With O=C(N1CCS(=O)(=O)CC1)N1C[C@H](c2ccc(OC(F)(F)F)cc2)C[C@H](c2nc(C3CC3)no2)C1 the remaining binding was 100% (cell-free assay, competition with immobilised ligand; 1 µM).
With FC(F)(F)Oc1cccc(-c2cnc3ccc(-c4ccncc4)nn23)c1 the remaining binding was 47% (cell-free assay, competition with immobilised ligand; 5 µM).
COc1cnc(Nc2cccc(S(N)(=O)=O)c2)nc1N1CCN(c2ccccc2)CC1 gave a remaining binding of 95% (binding, competition with immobilised ligand; 1 µM).
The remaining binding of C[C@H]1CCN(c2nccc(-c3cnn4ncccc34)n2)C1 is reported as 95% (binding; 1 µM).
The remaining binding of O=C(c1ccc(Nc2ncc(Cl)c(-c3cc4ccccc4s3)n2)cc1)N1CCC(N2CCCC2)CC1 is reported as 77% (binding, competition with immobilised ligand; 1 µM).
For c1cnn2ncc(-c3ccnc(N4CCC45COC5)n3)c2c1, the remaining binding was 96% (binding; 1 µM).
The remaining binding of CCC(=O)N[C@@H]1CC[C@H](C(=O)N(C)c2ccc(-c3nc4ccccc4o3)cc2)C1 is reported as 100% (cell-free assay, competition with immobilised ligand; 1 µM).
Nc1ncc2c(n1)-c1c([nH]c3ccc(C#CC4CC4)cc13)CCCC2 gave a remaining binding of 76% (binding, competition with immobilised ligand; 1 µM).
The remaining binding of O=C(NCc1ncc(C(F)(F)F)cc1Cl)c1ccc2c(c1)C1(CCS(=O)(=O)CC1)[C@H](C1CC1)N2S(=O)(=O)c1ccc(F)cc1 is reported as 100% (cell-free assay, competition with immobilised ligand; 1 µM).
N[C@H]1CCN(c2nccc(-c3cnn4ncccc34)n2)C1 gave a remaining binding of 88% (binding; 1 µM).
CNC(=O)Nc1ccc2c(c1)[C@@]1(CC2)OC(=O)N(CC(=O)N(Cc2ccc(F)cc2)[C@@H](C)C(F)(F)F)C1=O gave a remaining binding of 95% (cell-free assay, competition with immobilised ligand; 1 µM).
For F[C@@H]1CCN(c2nccc(-c3cnn4ncccc34)n2)C1, the remaining binding was 100% (binding; 1 µM).
With CS(=O)(=O)NCC[C@H](NC(=O)c1cncc2c1cnn2-c1ccc(F)cc1)c1ccnc(S(C)(=O)=O)c1 the remaining binding was 100% (cell-free assay, competition with immobilised ligand; 1 µM).
The remaining binding of CN(C)c1nccc(-c2cnc3ncccn23)n1 is reported as 88% (binding; 1 µM).
With O=C(NCC1CCOCC1)c1n[nH]cc1NC(=O)c1c(F)cccc1F the remaining binding was 99% (binding, competition with immobilised ligand; 1 µM).
For Cc1nc(C2CCN(C(=O)c3ccc(OC(F)(F)F)cc3N)CC2)c2ncc(N3CCN(C)CC3)cc2n1, the remaining binding was 100% (cell-free assay, competition with immobilised ligand; 1 µM).
For O=C(NCCCN1CCOCC1)c1ccc(Nc2ncc(Cl)c(-c3ccc(Cl)s3)n2)cc1, the remaining binding was 89% (binding, competition with immobilised ligand; 1 µM).
The remaining binding of CN(CCCC(F)(F)F)c1nccc(-c2cnn3ncccc23)n1 is reported as 100% (binding; 1 µM).
For O=C(c1ccc(Nc2ncc(Cl)c(-c3ccc(Cl)s3)n2)cc1)N1CCC(N2CCCC2)CC1, the remaining binding was 53% (binding, competition with immobilised ligand; 1 µM).
With Cc1nc(N2CC[C@@H](O)C2)ncc1-c1cc(C(F)(F)F)cc2[nH]ncc12 the remaining binding was 100% (cell-free assay, competition with immobilised ligand; 1 µM).
The remaining binding of CC(C)(C)c1ccc(-c2nc(CBr)nn2-c2cccc(O)c2)cc1 is reported as 87% (cell-free assay, competition with immobilised ligand; 10 µM).
CC1CCCN1c1nccc(-c2cnn3ncccc23)n1 (stereo not shown) gave a remaining binding of 100% (binding; 1 µM).
